The source of these data is ChEMBL document CHEMBL1134629, “Synthesis and biological evaluation of s-triazine substituted polyamines as potential new anti-trypanosomal drugs” (J Med Chem, 2001).

SMILES strings stand for the structures.

One may read the IC50 as the concentration needed to halve the response being measured. A low value points to greater potency in that assay. Broadly, the Ki is a dissociation constant, usually derived from enzyme kinetics or from competition with a known ligand.

One experiment is filed under the species Rattus norvegicus. Briefly: Inhibitory activity against L-6 rat myoblast cells. It is filed as functional, cell-based. A digest of the protocol:
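Noninfected rat L-6 skeletal myoblasts seeded at 2000 cells/well in RPMI 1640 with 10% FBS and 2 mM L-glutamine; serial drug dilutions as in the T. cruzi assay, 37 °C, 5% CO2; MIC determined microscopically after 4 days.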

Experiment [1] can be described thus: Inhibitory activity against Trypanosoma cruzi. The class given is functional. A digest of the protocol:
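L-6 myoblasts (2000/well, RPMI 1640, 10% FBS, 2 mM L-glutamine) infected after 24 h with 5000 trypomastigotes of T. cruzi Tulahuen C2C4 carrying LacZ plus serial drug dilution; 4 days at 37 °C, 5% CO2. Intracellular amastigote growth read via CPRG/Nonidet colour at 540 nm after 2-4 h; IC50 from sigmoidal inhibition curve.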

Experiment [2] has as its system Trypanosoma brucei rhodesiense. In words: Inhibitory activity against T.b. rhodesiense. It is filed as functional, organism-based.
A further experiment concerns the target T1, Adenosine transporter 1 (Trypanosoma brucei, UniProt Q9Y0I0).
T1 sequence (Q9Y0I0 whole entry): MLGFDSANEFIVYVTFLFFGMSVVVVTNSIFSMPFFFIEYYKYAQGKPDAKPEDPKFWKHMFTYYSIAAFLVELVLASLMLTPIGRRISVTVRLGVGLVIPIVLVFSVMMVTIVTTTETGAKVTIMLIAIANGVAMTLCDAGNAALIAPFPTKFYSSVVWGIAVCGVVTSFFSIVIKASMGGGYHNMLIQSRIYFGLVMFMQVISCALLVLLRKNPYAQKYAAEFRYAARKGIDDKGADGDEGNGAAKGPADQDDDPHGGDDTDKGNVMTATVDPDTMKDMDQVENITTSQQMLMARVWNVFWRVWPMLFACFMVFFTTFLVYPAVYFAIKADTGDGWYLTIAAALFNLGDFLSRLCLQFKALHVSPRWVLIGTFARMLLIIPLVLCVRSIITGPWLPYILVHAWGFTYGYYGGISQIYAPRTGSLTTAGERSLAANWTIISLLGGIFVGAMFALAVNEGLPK
Briefly: Ability to inhibit adenosine uptake by the P2 transporter in Trypanosoma brucei. A digest of the protocol:
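T. b. brucei 427 cells (100 µL at 2 × 10⁸/mL) added to buffer with radiolabeled adenosine, 1 mM inosine to block P1 uptake, and varying inhibitor concentrations; 10 s at room temperature, then spun through 1-bromododecane oil, pellet radioactivity counted by scintillation. Apparent Ki from competitive inhibition equation; duplicate experiments.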

For experiment [3], the system named is Trypanosoma brucei brucei. In words: Inhibitory activity against Trypanosoma brucei. The class given is functional, organism-based.

Take `CCCCCCCCCCCCCCCCCCNc1nc(NC)nc(NC)n1`: the figures for the IC50 (in the experiment listed under Rattus norvegicus; in experiment [1]; in experiment [2]) were 48.2 µM, 12 µM and 14 µM, respectively.

With `Nc1nc(N)nc(NCCCCCCCCCCCCNc2nc(N)nc(N)n2)n1`, the IC50 was determined as 239 µM in the experiment filed under Rattus norvegicus, 6 µM in experiment [1] and 13 µM in experiment [2].

As for `CN(C)c1nc(N)nc(CN(CCCNCCCCCCCCCNCCCN(Cc2nc(N)nc(N(C)C)n2)Cc2nc(N)nc(N(C)C)n2)Cc2nc(N)nc(N(C)C)n2)n1`, the IC50 amounted to 177 µM in the experiment filed under Rattus norvegicus, 54.8 µM in experiment [1], 0.265 µM in experiment [2] and 3 µM in experiment [3]. Besides, the Ki at Adenosine transporter 1 is 17 µM.

For the compound `Nc1nc(N)nc(NCCCNC2CCC(NCCCNc3nc(N)nc(N)n3)CC2)n1` (centres undefined), the IC50 in the experiment listed under Rattus norvegicus is 338 µM; in experiment [1] it was more than 152 µM; in experiment [2], more than 152 µM; in experiment [3], more than 100 µM. At Adenosine transporter 1, this compound displayed a Ki of 125 µM.

As to `CNc1nc(NC)nc(NCCCNCCCCCCCCCCCCNCCCN)n1`, the IC50 in the experiment listed under Rattus norvegicus was 57.7 µM; in experiment [1] it was 31 µM; in experiment [2], 0.58 µM; in experiment [3], 20 µM. This compound also returned a Ki at Adenosine transporter 1 of 25 µM.

As for `CN(C)c1nc(N)nc(NCCCNCCCCCCCCCNCCCNc2nc(N)nc(N(C)C)n2)n1`, the IC50 is 274 µM in the experiment filed under Rattus norvegicus, more than 123 µM in experiment [1], 9.6 µM in experiment [2] and 40 µM in experiment [3]. At Adenosine transporter 1, this compound returned a Ki of 10 µM.

With `CN(C)c1nc(N)nc(NCCCNCCCCCCCCCCCCNCCCN)n1`, the IC50 in the experiment filed under Rattus norvegicus amounted to 39.9 µM; in experiment [1], 32 µM; in experiment [2], 0.94 µM; in experiment [3], 20 µM. On Adenosine transporter 1, this compound had a Ki of 1 µM.

Regarding `CN(C)c1nc(N)nc(CN(CCCNCCCCCCCCCCCCNCCCN(Cc2nc(N)nc(N(C)C)n2)Cc2nc(N)nc(N(C)C)n2)Cc2nc(N)nc(N(C)C)n2)n1`, the IC50 in the experiment filed under Rattus norvegicus is 105 µM; in experiment [1], more than 77 µM; in experiment [2], 0.44 µM; in experiment [3] it was 2 µM. Also, on Adenosine transporter 1, the Ki turned out to be 4.6 µM.

As to `CNc1nc(N)nc(NCCCNCCCCCCCCCNCCCNc2nc(N)nc(NC)n2)n1`, the IC50 in the experiment listed under Rattus norvegicus was 285 µM; in experiment [1], more than 135 µM; in experiment [2], 16 µM; in experiment [3], 53 µM. The Ki at Adenosine transporter 1 came to 0.75 µM.

With `CNc1nc(NC)nc(NCCCNCCCCCCCCCNCCCNc2nc(NC)nc(NC)n2)n1`, the IC50 in the experiment listed under Rattus norvegicus is 289 µM; in experiment [1], more than 130 µM; in experiment [2], 17 µM; in experiment [3], 4 µM. The affinity at Adenosine transporter 1 corresponds to a Ki of 14 µM.

With `CNc1nc(NC)nc(NCCCNCCCCCCCCCCCCNCCCNc2nc(NC)nc(NC)n2)n1`, the IC50 in the experiment listed under Rattus norvegicus is 143 µM; in experiment [1], 18 µM; in experiment [2] it was 2.3 µM; in experiment [3] it was 17 µM. On Adenosine transporter 1, affinity was put at a Ki of 3.2 µM.

In the case of `CNc1nc(N)nc(NCCCNCCCCCCCCCCCCNCCCN)n1`, the half-maximal inhibitory concentration (IC50) in the experiment listed under Rattus norvegicus is 127 µM; in experiment [1], more than 154 µM; in experiment [2] it was 1.1 µM; in experiment [3], more than 200 µM. The same compound displayed a Ki at Adenosine transporter 1 of 0.41 µM.

At Adenosine transporter 1, `CNc1nc(N)nc(NCCCNCCCCCCCCCCCCNCCCNc2nc(N)nc(NC)n2)n1` came in with a Ki of 0.135 µM. The figures for the IC50 in experiment [1], in experiment [2] and in experiment [3] were 116 µM, 9.8 µM and 2 µM, respectively.

Turning to `Nc1nc(N)nc(NCCCNCCCCNCCCNc2nc(N)nc(N)n2)n1`, the concentration for half-maximal inhibition (IC50) in the experiment filed under Rattus norvegicus was 353 µM; in experiment [1], more than 160 µM; in experiment [2] it was 160 µM; in experiment [3] it was more than 100 µM. This compound came in with a Ki on Adenosine transporter 1 of 72 µM.

`Nc1nc(N)nc(NCCCNCCCCCCCCCNCCCNc2nc(N)nc(N)n2)n1` yielded a Ki on Adenosine transporter 1 of 19 µM. For the same compound, the results for the IC50 in experiment [1], in experiment [2] and in experiment [3] were more than 140 µM, 128 µM and more than 100 µM, respectively.

As to `Nc1nc(N)nc(CN(CCCNCCCCCCCCCNCCCN(Cc2nc(N)nc(N)n2)Cc2nc(N)nc(N)n2)Cc2nc(N)nc(N)n2)n1`, the IC50 was 220 µM in the experiment filed under Rattus norvegicus, more than 88 µM in experiment [1], 4.02 µM in experiment [2] and 32 µM in experiment [3]. This compound yielded a Ki on Adenosine transporter 1 of 82 µM.

Consider `CN(C)c1nc(NCCCNCCCCCCCCCNCCCNc2nc(N(C)C)nc(N(C)C)n2)nc(N(C)C)n1`, for which the IC50 in the experiment filed under Rattus norvegicus came to 37.7 µM; in experiment [1], 16 µM; in experiment [2] it was 1.2 µM; in experiment [3], 32 µM. Further, on Adenosine transporter 1, affinity was put at a Ki of 29 µM.

With `CN(C)c1nc(NCCCNCCCCCCCCCCCCNCCCNc2nc(N(C)C)nc(N(C)C)n2)nc(N(C)C)n1`, the IC50 in the experiment filed under Rattus norvegicus turned out to be 6.8 µM; in experiment [1], 0.8 µM; in experiment [2] it was 0.81 µM; in experiment [3], 1.7 µM. Besides, the Ki on Adenosine transporter 1 amounted to 2.5 µM.

Regarding `CNc1nc(CN(CCCNCCCCCCCCCCCCNCCCN(Cc2nc(NC)nc(NC)n2)Cc2nc(NC)nc(NC)n2)Cc2nc(NC)nc(NC)n2)nc(NC)n1`, the IC50 was 76.6 µM in the experiment filed under Rattus norvegicus, more than 77 µM in experiment [1], 0.18 µM in experiment [2] and 2.9 µM in experiment [3]. The compound also displayed a Ki at Adenosine transporter 1 of 2.4 µM.

`CN(C)c1nc(N)nc(NCCCNCCCCCCCCCCCCNCCCNc2nc(N)nc(N(C)C)n2)n1`: the IC50 in the experiment listed under Rattus norvegicus was 50.9 µM; in experiment [1], 9.7 µM; in experiment [2], 3.5 µM; in experiment [3], more than 100 µM. Further, at Adenosine transporter 1, affinity was put at a Ki of 0.24 µM.

Turning to `CN(C)c1nc(NCCCNCCCCCCCCCCCCNCCCN)nc(N(C)C)n1`, the IC50 in the experiment filed under Rattus norvegicus came out at 14.2 µM; in experiment [1] it was 0.71 µM; in experiment [2] it was 1.3 µM; in experiment [3], 14.7 µM. The compound further returned a Ki at Adenosine transporter 1 of 0.6 µM.

As to `Nc1nc(N)nc(NCCCNC2CCCCC2NCCCNc2nc(N)nc(N)n2)n1` (centres undefined), the IC50 in the experiment filed under Rattus norvegicus is 338 µM; in experiment [1] it was more than 152 µM; in experiment [2] it was more than 152 µM; in experiment [3], more than 100 µM. In addition, the Ki on Adenosine transporter 1 worked out at 55 µM.

In the case of `Nc1nc(N)nc(NCCCNCCCCCCCCCCCCNCCCNc2nc(N)nc(N)n2)n1`, the IC50 in the experiment filed under Rattus norvegicus was 295 µM; in experiment [1], more than 13 µM; in experiment [2], 16 µM; in experiment [3] it was more than 100 µM. At Adenosine transporter 1, this compound gave a Ki of 0.5 µM.

Regarding `CNc1nc(CN(CCCNCCCCCCCCCNCCCN(Cc2nc(NC)nc(NC)n2)Cc2nc(NC)nc(NC)n2)Cc2nc(NC)nc(NC)n2)nc(NC)n1`, the IC50 in the experiment listed under Rattus norvegicus stood at 177 µM; in experiment [1], 76.8 µM; in experiment [2] it was 0.265 µM; in experiment [3] it was 0.1 µM. Moreover, on Adenosine transporter 1, the inhibitory constant (Ki) came to 30 µM.

With `CC(CNCCCNc1nc(N)nc(N)n1)NCCCNc1nc(N)nc(N)n1` (centres undefined), the IC50 in the experiment listed under Rattus norvegicus is 362 µM; in experiment [1], more than 163 µM; in experiment [2], more than 163 µM; in experiment [3], more than 100 µM. In addition, on Adenosine transporter 1, affinity was put at a Ki of 163 µM.

In the case of `CNc1nc(NC)nc(NCCCNCCCCCCCCCNCCCN)n1`, the IC50 in the experiment filed under Rattus norvegicus was found to be 135 µM; in experiment [1] it was 23 µM; in experiment [2], 0.94 µM; in experiment [3], 84 µM. Moreover, the Ki at Adenosine transporter 1 stood at 17 µM.

Turning to `Nc1nc(N)nc(CN(CCCNCCCCCCCCCCCCNCCCN(Cc2nc(N)nc(N)n2)Cc2nc(N)nc(N)n2)Cc2nc(N)nc(N)n2)n1`, the IC50 in the experiment filed under Rattus norvegicus was 188 µM; in experiment [1], more than 85 µM; in experiment [2] it was 0.57 µM; in experiment [3] it was 21 µM. Besides, the inhibition constant (Ki) at Adenosine transporter 1 is 6.7 µM.
